RTF Ca sens act – increases calcium sensitivity of human cardiac regulated thin filaments. P19429+P45379. IANBD-labeled TnC RTF fluorescence at EC20 calcium; 0% EC20 calcium, 100% full calcium. activation, % at 7.2 µM. 0.24% of 340,000 active;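 active = activation above the mean over all tested compounds plus 3 SD, cut at about 30% in these data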;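 also: rise in fluorescence read as greater calcium sensitivity of cardiac thin filaments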
Tn7 DDE FP – inhibitors of Tn7 peptide binding to human fibrin DD(E) | 0.13% of 370,000 active | inhibition, % at 8.3 µM | P02675 | FP displacement of FITC-Tn7 peptide from fibrin DD(E); 0% = median of compound wells per plate;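 active = inhibition above the mean of compounds falling within the control limits plus 3 SD of them, cut at about 14% in these data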;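 also: 0% = plate median of compound wells and 100% = 10 µM Aha-Tn7 peptide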
Target sequence (P02675 whole entry, looked up): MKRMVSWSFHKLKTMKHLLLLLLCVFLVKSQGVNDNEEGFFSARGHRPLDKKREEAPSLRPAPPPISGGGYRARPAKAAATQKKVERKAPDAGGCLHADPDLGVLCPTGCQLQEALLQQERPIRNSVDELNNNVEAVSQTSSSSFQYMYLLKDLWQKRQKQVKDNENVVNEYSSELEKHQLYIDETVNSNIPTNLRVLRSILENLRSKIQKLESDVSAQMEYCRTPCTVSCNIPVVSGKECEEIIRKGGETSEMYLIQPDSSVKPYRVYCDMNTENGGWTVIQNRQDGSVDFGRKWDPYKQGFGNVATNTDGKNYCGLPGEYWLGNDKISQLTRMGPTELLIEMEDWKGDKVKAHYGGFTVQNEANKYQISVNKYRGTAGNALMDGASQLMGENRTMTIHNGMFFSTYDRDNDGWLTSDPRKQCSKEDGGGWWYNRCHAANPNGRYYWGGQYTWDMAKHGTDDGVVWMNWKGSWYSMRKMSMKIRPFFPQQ
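Test system – human fibrin DD(E) · Times – 10 min preincubation, 3 h with tracer, room temperature · Detection – fluorescence polarization of the labelled Tn7 tracer · Measure – percent inhibition normalized to high-control wells · Benchmarks – high control wells with 10 µM unlabelled Aha-Tn7 peptide (full inhibition) · Repeats – singlicate testing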
CRFR2-BP ag – agonists of human CRF-binding protein/CRF-R2 receptor complex | HEK293 CRF-R2/CRF-BP, calcium dye fluorescence (FLIPR); percent of saturating CRF peptide response | activation, % at 13.2 µM | 0.46% of 350,000 active | AID 588473;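 active = activation of at least 50%, plus an integration ratio under a set limit after plate pattern correction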;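 also: plate controls were neutral control wells without compound for no effect and CRF at EC100 for full effect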
Cardiac RTF inh – cardiac RTF calcium desensitization | P19429+P45379 | IANBD-labeled cardiac RTF, Ca2+ fluorescence | inhibition, % at 7.15 µM | 0.12% of 340,000 active | AID 493244;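 active = inhibition above the mean inhibition of all tested compounds plus 3 SD, cut at about 17% in these data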;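 also: assay run at fixed EC70 calcium of 1.6 mM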
DDE Tn6 FP inh – DD(E)-Tn6 binding inhibition, primary FP screen | inhibition, % at 8.3 µM | 0.21% of 370,000 active | Fibrin DD(E) TRITC-Tn6 fluorescence polarization displacement | P02675;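 active = inhibition above a per-campaign cutoff: mean of compounds within control limits plus 3 SD, cut at about 15% in these data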;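 also: 0% = median of all compound wells on the plate and 100% = blocking peptide control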
CRFBP-R2 block – blocks CRF-induced signaling of the CRF-BP/CRF-R2 complex; HEK293 CRF-R2/CRF-BP, CRF-induced calcium fluorescence; AID 588475; 0.59% of 350,000 active; inhibition, % at 11.8 µM;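 active = inhibition of the ligand-induced calcium signal above about 50% at the single tested concentration, limit read from the data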
DDE Tn6 FP ctr – DD(E)-Tn6 binding inhibition, counter-screen. inhibition, % at 8.3 µM. Fibrin DD(E), TRITC-Tn6 fluorescence polarization displacement; 0% = median of compound wells, not DMSO. shares compounds with DDE Tn6 FP inh. AID 720621. 2% of 680 active;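 active = inhibition above the mean of test compounds lying between the control limits plus 3 SD of those, cut at about 14% in these data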;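 also: 0% = median of compound wells and 100% = wells with Aha-Tn7 blocking peptide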
DDE Tn6 confirm – confirmation of inhibitors of Tn6 binding to human fibrin DD(E); shares compounds with DDE Tn6 FP inh; FP displacement of TRITC-Tn6 peptide from DD(E); 0% = per-plate median of test wells; AID 720631; inhibition, % at 8.3 µM; 10% of 680 active;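 active = inhibition above the mean of compounds lying within the control limits plus 3 SD, cut at about 16% in these data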;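 also: 100% = high control wells holding a competing inhibitor peptide at 10 µM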
* = called active by the depositor; i = inactive; x = not tested or not shown; + = active, no number; ! = not active in a repeat. Most compounds without a hit are left out; they make up all but 1.4% or so of the library.

SMILES	RTF Ca sens act	Tn7 DDE FP	CRFR2-BP ag	Cardiac RTF inh	DDE Tn6 FP inh	CRFBP-R2 block	DDE Tn6 FP ctr	DDE Tn6 confirm
CCOc1ccc(NC(=O)C(C)Sc2nnc(C)n2C)cc1 (stereo not given)	3	1	6	-1	1	24	x	x
Cc1ccc(/C=C2\Oc3cc(OCC(=O)NN)ccc3C2=O)o1	1	-3	0	-13	-2	1	x	x
Cc1ccc(NC(=O)CCNS(=O)(=O)c2ccc3c(c2)oc(=O)n3C)cc1	3	-8	5	-4	-2	-8	x	x
Cc1c(C(=O)NCc2ccc3c(c2)cc(C)n3C)cccc1[N+](=O)[O-]	18	2	2	-5	24*	13	-4	-7
NS(=O)(=O)c1ccc(NC(=O)CSc2nc3ccccc3c(=O)n2-c2ccc(Br)cc2)cc1	x	-3	x	x	27*	x	1	8
O=C(NCCN1CCOCC1)c1ccc2c(c1)N(Cc1c(F)cccc1Cl)C(=O)c1ccccc1S2	-7	6	14	1	0	-11	x	x
COc1ccc(Cl)c(Cn2c(NCCCO)nc3c2c(=O)n(C)c(=O)n3C)c1	-2	2	0	-31	17*	-7	-4	-4
COc1ccc(Cl)cc1NC(=O)CN1C(=O)CCS(=O)(=O)c2ccccc21	6	-5	-1	-6	-6	1	x	x
Cc1cc2cc(CNC(=O)Cc3ccc([N+](=O)[O-])cc3)ccc2n1C	-1	2	-1	-8	17*	9	0	6
CCCCNC(=O)CCC(=O)Nc1ccc2nc(N3CCOCC3)cc(C)c2c1	-1	5	-2	-2	-5	9	x	x
CCCCNC(=O)CCC(=O)Nc1ccc2nc(N3CCCCC3)cc(C)c2c1	1	5	0	-11	16*	0	4	3
N#CCC[C@@H]1CC[C@]2(CCCN(C(=O)C3CCCCC3)C2)O1	x	1	x	x	-1	x	x	x
COc1ccccc1N1CCN(/N=C/c2ccc(C(=O)O)cc2)CC1	-2	-6	-1	-3	17*	6	-3	-8
Cc1cc(C)c2c(N)c(C(=O)Nc3ccccc3Cl)sc2n1	x	6	-2	x	18*	-11	-5	-6
COc1cc(-n2c(C)nc3cc(C(=O)N4CC(C)CC(C)C4)ccc32)cc(OC)c1OC (stereo not given)	x	5	x	x	-6	x	x	x
CCOC(=O)C1(C)C(=O)CC2c3nc4ccccc4cc3CN2C1=O (stereo not given)	x	4	-2	x	75*	1	4	47*
Cc1cc2cc(CNS(=O)(=O)c3ccc4ccccc4c3)ccc2n1C	0	-2	-3	-13	50*	-16	6	20*
COc1ccc2c(/C=C/c3cc[n+](C)cc3)c[nH]c2c1	8	-4	14	-17	-7	-7	x	x
CC(C)(C)n1nnnc1C(c1ccccc1)N1CCN(CCN2CCOCC2)CC1 (stereo not given)	x	1	x	x	2	x	x	x
COc1ccc(C(=O)N(C)[C@H]2C[C@H]3c4[nH]c5cccc(-c6ccccc6)c5c4CCN3C[C@H]2[C@H](C)O)cc1	x	0	x	x	-11	x	x	x
Cc1ccccc1CN1CCCCC(NC(=O)c2ccccc2C(F)(F)F)C1=O (stereo not given)	x	6	x	x	10	x	x	x
Cc1cc(C)c(S(=O)(=O)NCc2ccc3c(c2)cc(C)n3C)c(C)c1	-1	-3	2	-11	59*	-32	-4	8
O=[N+]([O-])c1cccnc1Sc1n[nH]c(-c2ccc(Cl)cc2)n1	3	-2	1	3	-8	-16	x	x
Cc1ccc(C(=O)NC(=S)NNC(=O)c2ccccc2[N+](=O)[O-])cc1	-2	-8	19	-9	1	3	x	x
COC(=O)C[C@H]1CC[C@@H]2[C@@H](COc3ccc(NS(=O)(=O)c4ccccc4Cl)cc3C(=O)N2C)O1	x	-1	x	x	2	x	x	x
SMILES	RTF Ca sens act	Tn7 DDE FP	CRFR2-BP ag	Cardiac RTF inh	DDE Tn6 FP inh	CRFBP-R2 block	DDE Tn6 FP ctr	DDE Tn6 confirm
Cc1ccc(S(=O)(=O)NC(=O)NC2=NC(C)(C)N(c3ccc(Cl)c(Cl)c3)C(N)=N2)cc1	x	-5	x	x	4	x	x	x
COC(=O)c1ccc(Cn2c(C)c(C(=O)NCc3cccc(C(F)(F)F)c3)sc2=O)o1	x	5	x	x	17*	x	5	-3
Cc1ccc(NC(=O)CS(=O)CC(=O)Nc2ccccc2-c2ccc(C)o2)cc1 (stereo not given)	1	8	0	-2	22*	35	-1	-3
O=C(NCCS(=O)(=O)N1CCN(c2ccccc2F)CC1)c1cccs1	10	9	1	4	17*	-13	6	-4
COc1ccccc1NC(=O)/C=C/c1ccc(OC)c(S(=O)(=O)N2CCOCC2)c1	5	9	-2	1	17*	-2	3	-2
O=C1CCC/C1=C/Nc1ccc2c(c1)OCO2	-1	12	0	-1	21*	10	3	3
N#CCC[C@H]1CC[C@]2(CCCN(Cc3cccc4ccccc34)C2)O1	x	-2	x	x	0	x	x	x
O=C(O)c1ccc(-n2nc(C(F)(F)F)c3c2CCCC3)cc1	0	2	0	-9	21*!	10	4	3
CCC(c1nnnn1-c1ccc2c(c1)OCCO2)N1CCN(c2ncccc2C(F)(F)F)CC1 (stereo not given)	x	-6	x	x	15*!	x	2	-2
Cc1c(C(=O)c2no[n+]([O-])c2C(=O)c2cnn(C)c2C)cnn1C	2	-12	6	-12	16*	-10	-11	2
COc1cc(NC(=O)c2ccccn2)ccc1NC(=O)c1ccccc1Cl	x	-9	x	x	-9	x	x	x
CCOC(=O)CC[C@H]1CC[C@]2(CCCN(S(C)(=O)=O)C2)O1	x	7	x	x	-1	x	x	x
Cc1cc(C(C)(C)C)cc(S(=O)(=O)NCCc2ccncc2)c1C	-4	0	-1	-5	21*	-21	-5	-8
O=C(NC(=S)Nc1ccccc1)c1cc(-c2ccccc2)nc2ccccc12	-3	5	5	-8	21*	-16	7	-3
Cc1cccnc1CNC(=O)C1(C)CCCN1CC(C)C (stereo not given)	x	-6	x	x	-3	x	x	x
O=C(O)c1ccc(-c2nn3c(=O)cc(N4CCNCC4)nc3s2)cc1	x	4	x	x	-2	x	x	x

Screening data from PubChem.
